# ChEMBL document CHEMBL1914423, “New imidazo[2,1-b]thiazole derivatives: synthesis, in vitro anticancer evaluation, and in silico studies” (Eur J Med Chem, 2011)
# Key:
# Assay type in all cases: functional
# OVCAR-4 = test: Anticancer activity against human OVCAR4 cells assessed as cell growth at 10^-5 M after 48 hrs by SRB assay; details: OVCAR-4, 48 h, read-out: Activity
# EKVX = test: Anticancer activity against human EKVX cells assessed as cell growth at 10^-5 M after 48 hrs by SRB assay; details: read-out: Activity
# How it was run: (§1)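 NCI-60 single-dose screen at one concentration. Cells grown in RPMI 1640 with 5% FBS and 2 mM L-glutamine, plated at 5000–40,000 cells/well, and pre-incubated 24 h at 37 °C in 5% CO2 before DMSO-dissolved drug was added. Cells fixed with TCA, SRB-stained, absorbance read at 515 nm. Percent growth calculated against time-zero and untreated control plates.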
# OVCAR-5 = test: Anticancer activity against human OVCAR5 cells assessed as cell growth at 10^-5 M after 48 hrs by SRB assay; details: OVCAR-5, 48 h, read-out: Activity
# OVCAR-8 = test: Anticancer activity against human OVCAR8 cells assessed as cell growth at 10^-5 M after 48 hrs by SRB assay; details: OVCAR-8, 48 h, read-out: Activity
# M14 = test: Anticancer activity against human M14 cells assessed as cell growth at 10^-5 M after 48 hrs by SRB assay; details: M14, 48 h, read-out: Activity; how it was run: as §1
# NCI-H460 = test: Anticancer activity against human NCI-H460 cells assessed as cell growth at 10^-5 M after 48 hrs by SRB assay; details: NCI-H460, 48 h, read-out: Activity
# SK-OV-3 = test: Anticancer activity against human SKOV3 cells assessed as cell growth at 10^-5 M after 48 hrs by SRB assay; details: SK-OV-3, 48 h, read-out: Activity
# HOP-92 = test: Anticancer activity against human HOP92 cells assessed as cell growth at 10^-5 M after 48 hrs by SRB assay; details: HOP-92, 48 h, read-out: Activity; how it was run: as §1
# SK-MEL-2 = test: Anticancer activity against human SK-MEL-2 cells assessed as cell growth at 10^-5 M after 48 hrs by SRB assay; details: SK-MEL-2, 48 h, read-out: Activity
# SW-620 = test: Anticancer activity against human SW620 cells assessed as cell growth at 10^-5 M after 48 hrs by SRB assay; details: SW-620, 48 h, read-out: Activity
# How it was run: (§2)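 NCI-60 single-dose screen: cells in RPMI 1640 with 5% FBS and 2 mM L-glutamine, plated at 5000–40,000 cells/well by doubling time, and preincubated 24 h at 37 °C. Compound given at one concentration from DMSO stock. Cells TCA-fixed and SRB-stained, absorbance at 515 nm. Percent growth relative to time-zero and untreated controls; inhibition % = 100 − growth %.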
# BT-549 = test: Anticancer activity against human BT549 cells assessed as cell growth at 10^-5 M after 48 hrs by SRB assay; details: BT-549, 48 h, read-out: Activity; how it was run: as §1
# LOX IMVI = test: Anticancer activity against human LOXIMVI cells assessed as cell growth at 10^-5 M after 48 hrs by SRB assay; details: read-out: Activity; how it was run: as §1
# HCT-116 = test: Anticancer activity against human HCT116 cells assessed as cell growth at 10^-5 M after 48 hrs by SRB assay; details: HCT-116, 48 h, read-out: Activity; how it was run: as §1
# MOLT-4 = test: Anticancer activity against human MOLT4 cells assessed as cell growth at 10^-5 M after 48 hrs by SRB assay; details: MOLT-4, 48 h, read-out: Activity
# UO-31 = test: Anticancer activity against human UO31 cells assessed as cell growth at 10^-5 M after 48 hrs by SRB assay; details: UO-31, 48 h, read-out: Activity; how it was run: as §2
# NCI/ADR-RES = test: Anticancer activity against human NCI/ADR-RES cells assessed as cell growth at 10^-5 M after 48 hrs by SRB assay; details: read-out: Activity
# SN12C = test: Anticancer activity against human SN12C cells assessed as cell growth at 10^-5 M after 48 hrs by SRB assay; details: read-out: Activity
# HOP-62 = test: Anticancer activity against human HOP62 cells assessed as cell growth at 10^-5 M after 48 hrs by SRB assay; details: HOP-62, 48 h, read-out: Activity; how it was run: as §1
# PC-3 = test: Anticancer activity against human PC3 cells assessed as cell growth at 10^-5 M after 48 hrs by SRB assay; details: PC-3, 48 h, read-out: Activity
# NCI-H23 = test: Anticancer activity against human NCI-H23 cells assessed as cell growth at 10^-5 M after 48 hrs by SRB assay; details: NCI-H23, 48 h, read-out: Activity
# NCI-H322M = test: Anticancer activity against human NCI-H322M cells assessed as cell growth at 10^-5 M after 48 hrs by SRB assay; details: read-out: Activity
# CCRF-CEM = test: Anticancer activity against human CCRF-CEM cells assessed as cell growth at 10^-5 M after 48 hrs by SRB assay; details: read-out: Activity; how it was run: as §1
# Malme-3M = test: Anticancer activity against human MALME-3M cells assessed as cell growth at 10^-5 M after 48 hrs by SRB assay; details: read-out: Activity; how it was run: as §1
# COLO 205 = test: Anticancer activity against human COLO205 cells assessed as cell growth at 10^-5 M after 48 hrs by SRB assay; details: COLO 205, 48 h, read-out: Activity; how it was run: as §1
# SK-MEL-5 = test: Anticancer activity against human SK-MEL-5 cells assessed as cell growth at 10^-5 M after 48 hrs by SRB assay; details: SK-MEL-5, 48 h, read-out: Activity
# UACC-257 = test: Anticancer activity against human UACC257 cells assessed as cell growth at 10^-5 M after 48 hrs by SRB assay; details: UACC-257, 48 h, read-out: Activity; how it was run: as §2
# SR = test: Anticancer activity against human SR cells assessed as cell growth at 10^-5 M after 48 hrs by SRB assay; details: read-out: Activity; how it was run: as §2
# HCC 2998 = test: Anticancer activity against human HCC2998 cells assessed as cell growth at 10^-5 M after 48 hrs by SRB assay; details: HCC 2998, 48 h, read-out: Activity; how it was run: as §1
# UACC-62 = test: Anticancer activity against human UACC62 cells assessed as cell growth at 10^-5 M after 48 hrs by SRB assay; details: UACC-62, 48 h, read-out: Activity; how it was run: as §2
# MDA-MB-231 = test: Anticancer activity against human MDA-MB-231 cells assessed as cell growth at 10^-5 M after 48 hrs by SRB assay; details: MDA-MB-231, 48 h, read-out: Activity; how it was run: as §1
# A498 = test: Anticancer activity against human A498 cells assessed as cell growth at 10^-5 M after 48 hrs by SRB assay; details: A498, 48 h, read-out: Activity; how it was run: as §1
# U-251 = test: Anticancer activity against human U251 cells assessed as cell growth at 10^-5 M after 48 hrs by SRB assay; details: U-251, 48 h, read-out: Activity; how it was run: as §2
# SF-268 = test: Anticancer activity against human SF268 cells assessed as cell growth at 10^-5 M after 48 hrs by SRB assay; details: SF-268, 48 h, read-out: Activity
Structure (SMILES),growth at 10 µM (OVCAR-4) [%],growth at 10 µM (EKVX) [%],growth at 10 µM (OVCAR-5) [%],growth at 10 µM (OVCAR-8) [%],growth at 10 µM (M14) [%],growth at 10 µM (NCI-H460) [%],growth at 10 µM (SK-OV-3) [%],growth at 10 µM (HOP-92) [%],growth at 10 µM (SK-MEL-2) [%],growth at 10 µM (SW-620) [%],growth at 10 µM (BT-549) [%],growth at 10 µM (LOX IMVI) [%],growth at 10 µM (HCT-116) [%],growth at 10 µM (MOLT-4) [%],growth at 10 µM (UO-31) [%],growth at 10 µM (NCI/ADR-RES) [%],growth at 10 µM (SN12C) [%],growth at 10 µM (HOP-62) [%],growth at 10 µM (PC-3) [%],growth at 10 µM (NCI-H23) [%],other results
COc1cccc(-c2nc3sccn3c2-c2ccnc(NCCNC(=O)c3cc(C(F)(F)F)cc(C(F)(F)F)c3)n2)c1,103,84.4,101,82.4,79.3,92.2,97,38.5,81.8,119,86.2,92.5,69.1,67.6,61.2,72.7,90.8,109,49.5,102,growth at 10 µM (NCI-H322M): 95.5%; growth at 10 µM (CCRF-CEM): 69.9%; growth at 10 µM (Malme-3M): 94.1%; growth at 10 µM (COLO 205): 93.4%; growth at 10 µM (SK-MEL-5): 75%; growth at 10 µM (UACC-257): 99.6%; growth at 10 µM (SR): 78.1%; growth at 10 µM (HCC 2998): 90.2%; growth at 10 µM (UACC-62): 70.3%; growth at 10 µM (MDA-MB-231): 82.9%; growth at 10 µM (A498): 95.6%; growth at 10 µM (U-251): 92%; growth at 10 µM (SF-268): 82.5%
COc1cccc(-c2nc3sccn3c2-c2ccnc(NCCNC(=O)c3ccc(N4CCOCC4)c(C(F)(F)F)c3)n2)c1,102,74.1,96.9,62.4,62.1,77.7,82.8,85.1,86.5,108,74.8,73.5,82.6,50.8,58.2,69.6,91.7,99.4,60.8,102,growth at 10 µM (NCI-H322M): 101%; growth at 10 µM (CCRF-CEM): 54.6%; growth at 10 µM (Malme-3M): 78.4%; growth at 10 µM (COLO 205): 69%; growth at 10 µM (SK-MEL-5): 57.2%; growth at 10 µM (UACC-257): 87.7%; growth at 10 µM (SR): 76.7%; growth at 10 µM (HCC 2998): 93.3%; growth at 10 µM (UACC-62): 41.3%; growth at 10 µM (MDA-MB-231): 94.2%; growth at 10 µM (A498): 64.6%; growth at 10 µM (U-251): 87.2%; growth at 10 µM (SF-268): 89.7%
